Compounds with a hit are over-represented: about 1.2% of the library has one in this group of screens.
Lipid droplet: modulators of hepatic lipid droplet formation | AML12 mouse hepatocytes, oleate lipid droplets, BODIPY imaging | inhibition, % at 6.5 µM | hit rate 0.4% among 240,000 | AID 1656;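 active means lipid droplet intensity inhibited by at least 50%, with more than 500 cells counted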
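Technique: fluorescence imaging, 20x objective, two fields per well / Assay system: AML12 hepatocytes (mouse) / Measure: % inhibition of lipid droplet signal / Doses: 6.5 µM single-point dosing / Incubation: overnight exposure / Reagent: 100 µM oleic acid challenge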
Rce1 inh: inhibitors of yeast Ras-converting enzyme; Q03530; yeast membranes, quenched prenylated peptide cleavage fluorescence; calls only; hit rate 0.27% among 290,000;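 active means fall in fluorescence gain of 50% or more versus controls, with final raw signal at or below 3038400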;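 further: plate controls were neutral control wells for no effect and wells lacking membranes for full effect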
proCasp3 act: activates human procaspase-3; activation, % at 8.5 µM; P42574; recombinant procaspase-3 D3A, Ac-DEVD-pNA absorbance 405 nm; AID 463141; hit rate 0.11% among 330,000;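 active means activation above the mean of all tested compounds plus 3 SD, cut at about 21% in these data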;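 further: 0% = DMSO alone and 100% = DMSO wells spiked with extra 5 µM PC-3 D3A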
Target sequence (P42574 whole entry D9A/D28A/D175A): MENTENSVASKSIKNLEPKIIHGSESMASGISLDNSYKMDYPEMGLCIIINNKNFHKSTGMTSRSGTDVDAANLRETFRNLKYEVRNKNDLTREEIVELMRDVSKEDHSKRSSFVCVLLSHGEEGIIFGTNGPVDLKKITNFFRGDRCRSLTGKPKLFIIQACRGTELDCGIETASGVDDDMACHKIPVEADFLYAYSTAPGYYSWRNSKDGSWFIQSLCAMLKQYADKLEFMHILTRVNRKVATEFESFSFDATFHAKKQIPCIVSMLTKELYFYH
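material = Procaspase-3 D3A mutant | probe or stimulus = Ac-DEVD-pNA | compound = single dose, 8.5 µM nominal compound, 0.8% DMSO | timing = 1 h preincubation, 2 h reaction | measured by = 405 nm absorbance of p-nitroaniline, reads at 0 and 120 min | benchmarks = DMSO-only low control, 5 µM PC-3 D3A high control | repeats = singlicate, each compound tested once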
GAA850 FXN act: frataxin GAA850 promoter activation; HEK293 lucGAA850 FXN promoter luciferase reporter, 24 h; percent of 10 µM SAHA response; activation, % at 6 µM; hit rate 0.56% among 360,000; AID 540364;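 active means activation above the average of all compounds screened plus 3 SD, cutoff fixed separately per campaign, cut at about 7.5% in these data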;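 further: 0% = DMSO wells and 100% = 10 µM SAHA wells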
p-CIP stab down: compounds decreasing mouse p/CIP protein stability; AID 1984; decrease of EGFP signal, % at 10 µM; hit rate 0.01% among 290,000; Q05BA5; F442A p/CIP-EGFP cells, EGFP fluorescence, 16 h;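 active means EGFP signal decrease of at least 30% at 10 µM or well 3 SD below plate mean, unless failing retest; inactive means the rest, including hits failing retest or dose response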
procasp7 counter: counter-screen: procaspase-7 (human) activation. P55210. recombinant procaspase-7, Ac-DEVD-pNA absorbance 405 nm; D23A/D198A/D206A triple mutant, cannot self-cleave; scale: DMSO 0, 5 µM enzyme 100. activation, % at 8.5 µM. hit rate 0.093% among 330,000. AID 463210;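 active means percent activation above the screen-wide mean plus 3 SD, cut at about 25% in these data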
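Detection: p-Nitroaniline absorbance at 405 nm, read at 0 and 120 min; system: Uncleavable procaspase-7 mutant enzyme; evaluation: % activation from two-timepoint absorbance difference, scaled to controls; times: 1 h enzyme–compound preincubation and 2 h substrate reaction, both 25 °C; buffer or medium: Zinc-free HEPES pH 7.4 with 300 mM NaCl, 0.01% Triton X-100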
procasp7 triplic: counter-screen: procaspase-7 (human) activation in triplicate | shares compounds with proCasp3 act | AID 488941 | 210 tested, under 10 active | recombinant procaspase-7, Ac-DEVD-pNA absorbance; asp23/198/206-to-Ala mutant, cannot self-cleave | activation, % at 8.5 µM;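 active means mean activation above a set limit taken from an earlier procaspase-7 screen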;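 further: 0% = DMSO wells and 100% = DMSO plus 5 µM procaspase-7 enzyme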
procasp3 conf: confirmation of human procaspase-3 activators; shares compounds with proCasp3 act; recombinant PC-3 D3A, Ac-DEVD-pNA absorbance 405 nm; 100% is higher-enzyme control; activation, % at 8.5 µM; hit rate 10% among 210; AID 488954;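 active means mean activation above a set limit carried over from the earlier primary screen, cut at about 22% in these data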
The depositor's hits bear a star.

Results for Cc1c(C#N)c(=O)oc2ccc3ccccc3c12 ?
Rce1 inh: inactive; proCasp3 act: 25.8*; GAA850 FXN act: -0.4; p-CIP stab down: -1.7; procasp7 counter: 18.9; procasp7 triplic: -22.3; procasp3 conf: -12.0

What do the screens show for `COc1cccc(OCCN2CCN(c3ncnc4c3cnn4-c3ccccc3)CC2)c1`?
Rce1 inh: inactive; proCasp3 act: 26.8*; GAA850 FXN act: -0.9; p-CIP stab down: -1.2; procasp7 counter: 3.4; procasp7 triplic: 2.6; procasp3 conf: 2.5

Results for CN1OC[C@@H]2CN[C@H](c3cccc(Oc4ccccc4)c3)C[C@@H]21 ?
GAA850 FXN act: 1.0

How did O=C(Cc1c(O)c2ccccc2[nH]c1=O)NC1CCCCCCC1 do in these assays?
Rce1 inh: inactive; proCasp3 act: 22.0*; GAA850 FXN act: -0.3; p-CIP stab down: 1.6; procasp7 counter: -7.1; procasp7 triplic: 0.3; procasp3 conf: 7.1

Results for CCN(CC)Cc1c(O)ccc2c(=O)c(-c3ccccc3Cl)coc12 ?
Lipid droplet: -1.9; Rce1 inh: inactive; proCasp3 act: 2.0; GAA850 FXN act: 0.6; p-CIP stab down: 0.4; procasp7 counter: 9.1

How did Oc1cccc2ccc(/C=C/c3ccccc3Br)nc12 do in these assays?
Lipid droplet: -4.5; Rce1 inh: inactive; proCasp3 act: 14.2; GAA850 FXN act: -0.1; p-CIP stab down: 3.7; procasp7 counter: -0.3

What do the screens show for `COc1ccc(-c2ccc(=O)n(Cc3ccccc3)n2)cc1`?
Lipid droplet: 11.6; Rce1 inh: inactive; proCasp3 act: 11.4; GAA850 FXN act: 3.5; p-CIP stab down: -15.9; procasp7 counter: -1.0

What do the screens show for `O=C(NNC(=S)Nc1ccccc1)NNC(=S)Nc1ccccc1`?
Lipid droplet: 0.8; Rce1 inh: inactive; proCasp3 act: -11.7; GAA850 FXN act: 0.8; p-CIP stab down: -9.7; procasp7 counter: -21.8

Results for Cc1cc(C)c(C#N)c(SCC(=O)Nc2nnc(-c3ccccc3)s2)n1 ?
Lipid droplet: -0.2; Rce1 inh: inactive; proCasp3 act: 26.7*; GAA850 FXN act: -2.4; p-CIP stab down: 0.3; procasp7 counter: 22.5; procasp7 triplic: 1.9; procasp3 conf: 1.2

What do the screens show for `COc1ccccc1CNC(=O)CS(=O)Cc1nc(-c2ccccc2C)oc1C` (centres undefined)?
Rce1 inh: inactive; proCasp3 act: 73.3*; GAA850 FXN act: 0.8; p-CIP stab down: -3.7; procasp7 counter: -3.5; procasp7 triplic: -5.8; procasp3 conf: 1.4

What do the screens show for `COCCn1c(N)c(C(=O)NCc2cccs2)c2nc3ccccc3nc21`?
Rce1 inh: inactive; proCasp3 act: 64.3*; GAA850 FXN act: -2.4; p-CIP stab down: -3.4; procasp7 counter: -1.1; procasp7 triplic: -21.2; procasp3 conf: -16.0

How did COc1ccc(NC(=O)Cc2ccc(C)c(C)c2)cc1S(=O)(=O)N1CCCCC1 do in these assays?
proCasp3 act: 11.2; GAA850 FXN act: -0.6; procasp7 counter: -4.5

Results for COc1cccc(CN2CCC2(C)C(=O)Nc2ccc(C)c(O)c2)c1F (centres undefined) ?
GAA850 FXN act: -4.3

What do the screens show for `O=C(N/N=C/c1ccc(O)cc1O)c1ccc(CN2C(=O)c3cccc4cccc2c34)cc1`?
Lipid droplet: -30.3; Rce1 inh: inactive; proCasp3 act: 23.4*; GAA850 FXN act: -5.1; p-CIP stab down: 1.3; procasp7 counter: 24.4; procasp7 triplic: 11.8; procasp3 conf: 20.7

How did COc1ccc(C2CC(c3ccccc3C(F)(F)F)=NN2c2ccc(S(N)(=O)=O)cc2)cc1 (centres undefined) do in these assays?
proCasp3 act: 34.8*; GAA850 FXN act: 0.5; procasp7 counter: 23.8; procasp7 triplic: -20.4; procasp3 conf: -14.4
